Test results published in ChEMBL document CHEMBL4665766, “Synthesis and in vitro evaluation of vanillin derivatives as multi-target therapeutics for the treatment of Alzheimer's disease” (Bioorg Med Chem Lett, 2020).
Active and inactive are the calls of the source. The calls are words filed in the database; no cut-off is given here.

How the values were obtained:
[1] = Antioxidant activity assessed as DPPH free radical scavenging activity after 1 hr by microplate reader based assay; assay type: functional
[2] = Selectivity index, ratio of IC50 for electric eel AChE to IC50 for equine BuChE
Procedure, shortened: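 Ratio of Ellman-assay IC50 values, AChE IC50 divided by BuChE IC50. Electric eel AChE was diluted 1/100 with acetylthiocholine substrate. Equine BuChE was diluted 3/100 with butyrylthiocholine substrate. Both enzymes were preincubated with compound and DTNB for 10 min at 37°C, given 10 min with substrate, and read at 415 nm.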

[3] = molecular target: Acetylcholinesterase (Electrophorus electricus, UniProt O42275); experiment: (§1) Inhibition of electric eel AChE by Ellman's method
Procedure, shortened: (§2)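 Electrophorus electricus AChE stock at 22 U/mL in 20 mM Tris HCl (pH 7.5), diluted 1/100 before use. Compound dilution series in methanol (≤1% DMSO) was preincubated with enzyme and DTNB solution (3 mM, phosphate/Hepes 0.05 M/0.09 M, pH 7.5) for 10 min at 37°C. Acetylthiocholine iodide solution (15 mM) was then added for a further 10 min, and A415 was read. IC50 is the 50% activity inhibition point, from 3 independent experiments.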

[4] = Antioxidant activity assessed as trolox equivalent of AAPH-induced radical scavenging activity preincubated for 10 mins followed by AAPH addition and measured every minute for 35 mins by ORAC fluorescein assay; assay type: functional; conditions: time min <=35
[5] = Antioxidant activity assessed as increase in total ferric ion reducing activity using FeCl3.H2O and TPTZ by measuring trolox equivalents at pH 3.6 measured at different time interval up to 150 mins by microplate reader based FRAP assay; assay type: functional; design: unit not given here; conditions: time min <=150
[6] = molecular target: Cholinesterase (Equus caballus, UniProt P81908); experiment: (§3) Inhibition of equine BuChE by Ellman's method
Procedure, shortened: (§4)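 Equine serum BuChE stock at 22 U/mL in 20 mM Tris HCl (pH 7.5), diluted 3/100 before use. Methanol dilutions of compound (≤1% DMSO) were preincubated 10 min at 37°C with enzyme and 3 mM DTNB solution (phosphate/Hepes buffer, pH 7.5). Butyrylthiocholine iodide solution (15 mM) was then added, with 10 min further incubation, and absorbance was read at 415 nm. IC50 (50% activity inhibited) was taken from 3 independent experiments.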

[7] = molecular target: Acetylcholinesterase (Electrophorus electricus) (UniProt O42275); experiment: as §1; procedure, shortened: as §2
[8] = molecular target: Cholinesterase (Equus caballus) (UniProt P81908); experiment: as §3; procedure, shortened: as §4
[9] = molecular target: Cholinesterase (Equus caballus) (UniProt P81908); experiment: Potency index, ratio of rivastigmine IC50 to test compound IC50 for inhibition of equine BuChE
[10] = Potency index, ratio of trolox to test compound for antioxidant activity assessed as trolox equivalent of AAPH scavenging activity by ORAC fluorescein assay; assay type: functional
Procedure, shortened: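 Compounds from 10 mM DMSO stocks and Trolox diluted in 75 mM phosphate buffer, pH 7.4. […] with 25 nM sodium fluorescein (solution concentration), then 0.15 M AAPH solution added. Fluorescence (ex 485, em 525 nm) […]. TE from comparing the slopes of Trolox and compound calibration curves; mean ± SD of 3 independent experiments.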

[11] = Potency index, ratio of test compound trolox equivalent to vanillin trolox equivalent for antioxidant activity assessed as ferric ion reducing activity by FRAP assay; assay type: functional
[12] = molecular target: Cholinesterase (Equus caballus) (UniProt P81908); experiment: Potency index, ratio of neostigmine IC50 to test compound IC50 for inhibition of equine BuChE

Chain of Cholinesterase (P81908 whole entry): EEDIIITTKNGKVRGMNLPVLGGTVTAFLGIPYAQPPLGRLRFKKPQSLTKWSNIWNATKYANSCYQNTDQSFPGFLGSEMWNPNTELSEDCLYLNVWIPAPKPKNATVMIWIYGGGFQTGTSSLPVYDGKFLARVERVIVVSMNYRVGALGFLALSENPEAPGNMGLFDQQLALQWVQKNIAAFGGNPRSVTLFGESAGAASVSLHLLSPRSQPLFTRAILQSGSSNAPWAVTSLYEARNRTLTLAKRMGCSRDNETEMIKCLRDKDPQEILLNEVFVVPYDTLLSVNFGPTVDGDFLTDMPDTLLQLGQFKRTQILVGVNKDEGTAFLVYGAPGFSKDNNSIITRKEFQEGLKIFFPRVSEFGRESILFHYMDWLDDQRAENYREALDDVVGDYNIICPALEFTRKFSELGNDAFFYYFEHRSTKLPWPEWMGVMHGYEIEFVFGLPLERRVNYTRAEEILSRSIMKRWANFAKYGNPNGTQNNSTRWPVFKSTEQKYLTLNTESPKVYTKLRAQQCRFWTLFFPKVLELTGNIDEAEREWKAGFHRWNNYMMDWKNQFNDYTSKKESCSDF
Chain of Cholinesterase (Equus caballus) (P81908 whole entry): as above
Chain of Acetylcholinesterase (O42275 whole entry): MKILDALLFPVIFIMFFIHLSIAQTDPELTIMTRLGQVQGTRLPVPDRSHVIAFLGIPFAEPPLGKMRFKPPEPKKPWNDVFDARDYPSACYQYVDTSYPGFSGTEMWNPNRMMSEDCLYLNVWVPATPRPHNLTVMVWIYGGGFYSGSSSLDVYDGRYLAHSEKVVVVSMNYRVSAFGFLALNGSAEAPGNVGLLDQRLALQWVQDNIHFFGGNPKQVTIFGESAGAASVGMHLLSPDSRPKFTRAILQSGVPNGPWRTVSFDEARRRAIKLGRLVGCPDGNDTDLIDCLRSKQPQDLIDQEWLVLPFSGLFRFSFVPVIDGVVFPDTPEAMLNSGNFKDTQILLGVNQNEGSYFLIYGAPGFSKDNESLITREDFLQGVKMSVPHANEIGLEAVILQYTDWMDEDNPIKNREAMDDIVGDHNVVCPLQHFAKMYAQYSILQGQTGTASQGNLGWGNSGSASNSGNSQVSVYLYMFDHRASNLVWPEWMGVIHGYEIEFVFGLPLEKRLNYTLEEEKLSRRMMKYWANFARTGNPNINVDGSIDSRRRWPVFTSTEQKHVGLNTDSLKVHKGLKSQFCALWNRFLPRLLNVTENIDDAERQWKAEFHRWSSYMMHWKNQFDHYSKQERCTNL
Chain of Acetylcholinesterase (Electrophorus electricus) (O42275 24-633 limits assumed): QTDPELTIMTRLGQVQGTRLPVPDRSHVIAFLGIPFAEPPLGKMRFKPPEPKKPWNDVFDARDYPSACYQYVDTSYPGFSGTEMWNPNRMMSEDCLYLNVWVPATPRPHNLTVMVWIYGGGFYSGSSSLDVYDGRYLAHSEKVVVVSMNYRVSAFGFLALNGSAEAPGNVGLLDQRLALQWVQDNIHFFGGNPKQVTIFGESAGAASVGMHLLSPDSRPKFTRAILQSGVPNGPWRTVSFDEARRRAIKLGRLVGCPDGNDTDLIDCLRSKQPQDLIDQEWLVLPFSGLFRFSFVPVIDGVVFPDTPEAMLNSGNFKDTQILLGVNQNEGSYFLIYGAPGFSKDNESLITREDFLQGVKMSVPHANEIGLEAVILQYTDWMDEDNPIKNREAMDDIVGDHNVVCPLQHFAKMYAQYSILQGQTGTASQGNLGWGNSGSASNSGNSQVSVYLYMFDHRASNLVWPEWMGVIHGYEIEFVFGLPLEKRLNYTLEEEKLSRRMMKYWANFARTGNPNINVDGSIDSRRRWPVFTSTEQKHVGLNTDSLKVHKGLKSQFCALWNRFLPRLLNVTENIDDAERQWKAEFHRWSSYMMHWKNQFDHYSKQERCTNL

Compound	IC50 [1] [µM]	Ratio IC50 [2]	IC50 [3] [µM]	Activity [4]	Activity [5]	IC50 [6] [µM]	inhibition [7]	inhibition [8]	Ratio IC50 [9]	Ratio [10]	Ratio [11]	Ratio IC50 [12]
COc1cc(CNCCCCCCCN2C(=O)c3cccc4cccc(c34)C2=O)ccc1O	70	2.22	3.33	6.7	0.34	1.5						
COc1cc(C=O)ccc1O [VANILLIN]	7920			2.2	0.02		inactive	inactive				
COc1cc(CNCCCNC(=O)c2ccccc2CO)ccc1O	113				0.96							
COc1cc(CN(CCCN2C(=O)c3cccc4cccc(c34)C2=O)Cc2ccc(O)c(OC)c2)ccc1O	16.7	53.1	14.3	9.43	0.49	0.27			3	10	25	10
COc1cc(CNCCCCN2C(=O)c3cccc4cccc(c34)C2=O)ccc1O	62	15.2	13.7	8.1	0.26	0.9						
CN(C)C(=O)Oc1cccc([N+](C)(C)C)c1 [NEOSTIGMINE]		2.56	7.5			2.93						
COc1cc(CNCCCCCCN2C(=O)c3ccccc3C2=O)ccc1O	82.3	12.6	4.67	13.2	0.23	0.37						
